Source: ChEMBL document CHEMBL1136094, “Novel, potent and selective cyclin D1/CDK4 inhibitors: indolo[6,7-a]pyrrolo[3,4-c]carbazoles” (Bioorg Med Chem Lett, 2003)
In brackets after ≈: the same amount, converted by molar mass.

Experiments:
[1] = biological target: Tyrosine-protein kinase Lyn (Homo sapiens) (UniProt P07948); assay: Inhibition of Protein tyrosine kinase Lyn at 100 nM; parameters: scale not given: the % may be the effect or the level left
[2] = biological target: Dual specificity mitogen-activated protein kinase kinase 4 (Homo sapiens) (UniProt P45985); assay: Inhibition of mitogen-activated protein kinase kinase 4 at 100 nM; parameters: scale not given: the % may be the effect or the level left
Method in brief: (§1)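 Panel of 39 kinases, each tested at 100 and 500 nM inhibitor. […] Activity is expressed as % of control and is the mean of duplicate assays.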

[3] = biological target: Mitogen-activated protein kinase 8 (Homo sapiens) (UniProt P45983); assay: Inhibition of c-Jun N-terminal kinase 1-alpha 1 at 500 nM; parameters: scale not given: the % may be the effect or the level left
Method in brief: as §1

[4] = biological target: MAP kinase-activated protein kinase 2 (Homo sapiens) (UniProt P49137); assay: Inhibition of mitogen-activated protein kinase-activated protein kinase 2 at 100 nM; parameters: scale not given: the % may be the effect or the level left
Method in brief: as §1

[5] = biological target: Protein kinase C theta type (Homo sapiens) (UniProt Q04759); assay: Inhibition of Protein kinase C theta at 100 nM; parameters: scale not given: the % may be the effect or the level left
Method in brief: as §1

[6] = biological target: Tyrosine-protein kinase Lyn (Homo sapiens) (UniProt P07948); assay: Inhibition of Protein tyrosine kinase Lyn at 500 nM; parameters: scale not given: the % may be the effect or the level left
Method in brief: as §1

[7] = biological target: Calcium/calmodulin-dependent protein kinase type IV (Homo sapiens) (UniProt Q16566); assay: Inhibition of Calcium/calmodulin-dependent protein kinase type IV at 500 nM; parameters: scale not given: the % may be the effect or the level left
Calcium/calmodulin-dependent protein kinase type IV (Homo sapiens), sequence (Q16566 whole entry): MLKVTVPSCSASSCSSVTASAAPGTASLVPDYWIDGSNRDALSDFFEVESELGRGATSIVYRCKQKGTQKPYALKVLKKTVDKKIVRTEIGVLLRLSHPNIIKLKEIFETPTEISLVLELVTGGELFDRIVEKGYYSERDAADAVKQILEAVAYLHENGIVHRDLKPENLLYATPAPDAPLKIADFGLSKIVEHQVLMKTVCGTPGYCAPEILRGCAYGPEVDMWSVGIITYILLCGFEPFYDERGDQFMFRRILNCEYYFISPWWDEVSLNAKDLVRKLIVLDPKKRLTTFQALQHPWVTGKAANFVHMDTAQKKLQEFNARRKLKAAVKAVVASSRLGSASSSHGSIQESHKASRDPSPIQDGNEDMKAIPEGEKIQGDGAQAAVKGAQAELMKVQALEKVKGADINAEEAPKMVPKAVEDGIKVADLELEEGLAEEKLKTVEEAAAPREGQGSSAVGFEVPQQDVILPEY
Method in brief: (§2)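 Panel profiling of isolated kinases with inhibitor at 100 nM and 500 nM. […] Remaining kinase activity is expressed as % of control and is the mean of duplicate assays.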

[8] = biological target: Inhibitor of nuclear factor kappa-B kinase subunit beta (Homo sapiens) (UniProt O14920); assay: Inhibition of I-kappa-B-kinase beta at 100 nM; parameters: scale not given: the % may be the effect or the level left
Method in brief: as §2

[9] = biological target: Tyrosine-protein kinase SYK (Homo sapiens) (UniProt P43405); assay: Inhibition of Syk protein tyrosine kinase at 500 nM; parameters: scale not given: the % may be the effect or the level left
Method in brief: as §1

[10] = biological target: T1, Cyclin-dependent kinase 4/cyclin D1 (Homo sapiens, UniProt P11802); assay: Inhibitory activity against Cyclin D1-cyclin-dependent kinase 4 in enzymatic assay by measuring phosphorylation of RbING; format: protein-complex assay
T1 sequence (P11802 whole entry): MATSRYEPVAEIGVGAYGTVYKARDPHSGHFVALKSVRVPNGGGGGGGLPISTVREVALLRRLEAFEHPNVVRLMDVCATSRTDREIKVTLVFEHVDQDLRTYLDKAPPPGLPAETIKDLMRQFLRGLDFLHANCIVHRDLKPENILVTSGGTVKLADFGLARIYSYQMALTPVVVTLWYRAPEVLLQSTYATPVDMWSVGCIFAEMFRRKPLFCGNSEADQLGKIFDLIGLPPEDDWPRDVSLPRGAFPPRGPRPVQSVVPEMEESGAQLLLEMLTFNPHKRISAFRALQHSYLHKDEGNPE
T1 sequence (P24385 whole entry, further chain): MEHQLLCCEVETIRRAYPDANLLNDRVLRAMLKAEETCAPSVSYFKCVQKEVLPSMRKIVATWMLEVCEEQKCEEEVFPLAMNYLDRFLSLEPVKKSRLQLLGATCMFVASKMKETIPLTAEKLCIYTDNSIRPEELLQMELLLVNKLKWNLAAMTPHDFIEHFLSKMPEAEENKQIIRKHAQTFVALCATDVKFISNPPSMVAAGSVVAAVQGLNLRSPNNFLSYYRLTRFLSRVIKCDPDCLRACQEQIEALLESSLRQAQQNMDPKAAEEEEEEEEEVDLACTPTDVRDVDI

[11] = biological target: Dual specificity mitogen-activated protein kinase kinase 7 (Homo sapiens) (UniProt O14733); assay: Inhibition of MKK7-beta kinase at 100 nM; parameters: scale not given: the % may be the effect or the level left
Dual specificity mitogen-activated protein kinase kinase 7 (Homo sapiens), sequence (O14733 whole entry): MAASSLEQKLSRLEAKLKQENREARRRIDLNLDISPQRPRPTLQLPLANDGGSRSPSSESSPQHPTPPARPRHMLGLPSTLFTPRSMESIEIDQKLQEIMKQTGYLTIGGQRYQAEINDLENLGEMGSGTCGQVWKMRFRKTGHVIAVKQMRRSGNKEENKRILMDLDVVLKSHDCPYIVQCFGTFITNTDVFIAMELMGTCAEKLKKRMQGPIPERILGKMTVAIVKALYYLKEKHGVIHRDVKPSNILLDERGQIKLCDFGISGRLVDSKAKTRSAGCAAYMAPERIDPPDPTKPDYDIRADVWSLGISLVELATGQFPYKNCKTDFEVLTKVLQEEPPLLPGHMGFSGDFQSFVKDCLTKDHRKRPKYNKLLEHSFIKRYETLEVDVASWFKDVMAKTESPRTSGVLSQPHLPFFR
Method in brief: as §2

[12] = biological target: Tyrosine-protein kinase CSK (Homo sapiens) (UniProt P41240); assay: Inhibition of Tyrosine-protein kinase CSK at 100 nM; parameters: scale not given: the % may be the effect or the level left
Tyrosine-protein kinase CSK (Homo sapiens), sequence (P41240 2-450 limits assumed): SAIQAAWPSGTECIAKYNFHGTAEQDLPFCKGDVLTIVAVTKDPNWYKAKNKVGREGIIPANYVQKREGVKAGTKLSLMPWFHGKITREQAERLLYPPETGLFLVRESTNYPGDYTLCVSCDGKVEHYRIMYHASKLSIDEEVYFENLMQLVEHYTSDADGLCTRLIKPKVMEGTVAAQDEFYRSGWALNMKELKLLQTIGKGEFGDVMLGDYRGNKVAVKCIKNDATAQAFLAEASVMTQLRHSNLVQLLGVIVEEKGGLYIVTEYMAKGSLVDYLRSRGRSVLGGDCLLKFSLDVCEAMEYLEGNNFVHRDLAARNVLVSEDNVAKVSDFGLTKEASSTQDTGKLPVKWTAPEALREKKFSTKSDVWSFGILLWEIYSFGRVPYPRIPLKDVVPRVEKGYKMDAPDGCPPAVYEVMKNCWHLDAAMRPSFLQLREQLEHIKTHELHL
Method in brief: as §1

[13] = biological target: Ribosomal protein S6 kinase alpha-5 (Homo sapiens) (UniProt O75582); assay: Inhibition of MSK-1 kinase at 100 nM; parameters: scale not given: the % may be the effect or the level left
Ribosomal protein S6 kinase alpha-5 (Homo sapiens), sequence (O75582 whole entry, looked up): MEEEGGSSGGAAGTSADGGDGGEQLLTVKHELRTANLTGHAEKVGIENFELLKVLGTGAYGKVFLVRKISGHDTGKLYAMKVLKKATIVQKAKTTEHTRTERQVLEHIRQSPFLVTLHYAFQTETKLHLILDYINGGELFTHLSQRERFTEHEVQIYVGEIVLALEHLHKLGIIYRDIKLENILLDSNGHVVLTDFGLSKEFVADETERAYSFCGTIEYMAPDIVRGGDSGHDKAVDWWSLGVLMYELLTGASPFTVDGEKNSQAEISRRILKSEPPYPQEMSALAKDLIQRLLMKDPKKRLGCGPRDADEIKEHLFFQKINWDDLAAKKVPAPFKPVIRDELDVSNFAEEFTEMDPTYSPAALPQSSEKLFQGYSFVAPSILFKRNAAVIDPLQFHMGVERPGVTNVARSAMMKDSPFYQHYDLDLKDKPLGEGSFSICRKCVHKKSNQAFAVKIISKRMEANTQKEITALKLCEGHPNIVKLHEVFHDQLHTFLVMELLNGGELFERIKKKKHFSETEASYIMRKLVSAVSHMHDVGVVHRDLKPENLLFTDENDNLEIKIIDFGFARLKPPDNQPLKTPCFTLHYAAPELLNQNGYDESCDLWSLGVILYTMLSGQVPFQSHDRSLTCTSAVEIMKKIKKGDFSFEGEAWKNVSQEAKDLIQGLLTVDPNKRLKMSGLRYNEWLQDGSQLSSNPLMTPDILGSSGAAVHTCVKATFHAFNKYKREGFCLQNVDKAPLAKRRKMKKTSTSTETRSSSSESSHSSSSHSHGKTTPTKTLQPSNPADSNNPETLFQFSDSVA
Method in brief: as §2

[14] = biological target: Cyclin-dependent kinase 4 (Homo sapiens) (UniProt P11802); assay: Inhibition of Rb phosphorylation at the CDK4 specific Ser780 residue (3 fold increase over control) after 24 hr incubation in HCT116 cells; format: functional, cell-based; conditions: HCT-116, concentration not given here
Cyclin-dependent kinase 4 (Homo sapiens), sequence (P11802 whole entry): as the sequence (P11802 whole entry) above

[15] = biological target: Tyrosine-protein kinase Fyn (Homo sapiens) (UniProt P06241); assay: Inhibition of Fyn protein kinase at 100 nM; parameters: scale not given: the % may be the effect or the level left
Tyrosine-protein kinase Fyn (Homo sapiens), sequence (P06241 2-537 limits assumed): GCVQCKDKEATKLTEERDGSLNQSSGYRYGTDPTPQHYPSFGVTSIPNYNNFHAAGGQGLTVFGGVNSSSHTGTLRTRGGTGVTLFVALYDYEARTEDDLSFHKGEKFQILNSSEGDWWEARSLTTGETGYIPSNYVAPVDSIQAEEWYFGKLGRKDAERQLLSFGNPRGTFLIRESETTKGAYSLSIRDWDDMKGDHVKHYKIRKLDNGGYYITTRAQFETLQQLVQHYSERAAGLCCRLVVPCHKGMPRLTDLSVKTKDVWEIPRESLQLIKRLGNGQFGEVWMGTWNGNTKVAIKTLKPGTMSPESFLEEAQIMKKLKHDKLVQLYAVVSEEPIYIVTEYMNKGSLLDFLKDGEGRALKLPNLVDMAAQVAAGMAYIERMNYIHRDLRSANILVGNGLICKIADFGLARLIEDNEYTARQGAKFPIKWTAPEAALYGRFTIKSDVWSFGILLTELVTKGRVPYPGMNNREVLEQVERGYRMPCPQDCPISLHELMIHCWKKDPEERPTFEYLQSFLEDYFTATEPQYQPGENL
Method in brief: as §2

[16] = biological target: Casein kinase II (Homo sapiens) (UniProt P67870+P68400+P19784); assay: Inhibition of CK2 kinase at 500 nM; format: protein-complex assay; parameters: scale not given: the % may be the effect or the level left
Method in brief: as §2

[17] = biological target: Serine/threonine-protein kinase Sgk1 (Homo sapiens) (UniProt O00141); assay: Inhibition of Serum/glucocorticoid regulated kinase at 500 nM; parameters: scale not given: the % may be the effect or the level left
Method in brief: as §1

[18] = biological target: Serine/threonine-protein kinase Chk1 (Homo sapiens) (UniProt O14757); assay: Inhibition of Serine/threonine-protein kinase Chk1 at 500 nM; parameters: scale not given: the % may be the effect or the level left
Method in brief: as §1

[19] = Aqueous solubility (in situ) in D5W after 1 week was determined; format: physicochemical; conditions: D5W
[20] = biological target: Protein kinase C gamma type (Homo sapiens) (UniProt P05129); assay: Inhibition of Protein kinase C gamma at 500 nM; parameters: scale not given: the % may be the effect or the level left
Method in brief: as §1

[21] = biological target: Tyrosine-protein kinase Fyn (Homo sapiens) (UniProt P06241); assay: Inhibition of Fyn protein kinase at 500 nM; parameters: scale not given: the % may be the effect or the level left
Method in brief: as §2

[22] = biological target: Mitogen-activated protein kinase kinase kinase 20 (Homo sapiens, UniProt Q9NYL2); assay: Inhibition of MLK-7 kinase
[23] = biological target: Protein kinase C alpha type (Homo sapiens) (UniProt P17252); assay: Inhibition of Protein kinase C alpha at 100 nM; parameters: scale not given: the % may be the effect or the level left
Method in brief: as §2

[24] = biological target: Casein kinase I (Homo sapiens) (UniProt Q9HCP0+P78368+P48730+P49674+P48729); assay: Inhibition of CK1 kinase at 500 nM; format: protein assay; parameters: scale not given: the % may be the effect or the level left
Method in brief: as §2

[25] = biological target: CDK3/cyclin E (Homo sapiens) (UniProt P24864+O96020+Q00526); assay: Inhibition of Cyclin E-cyclin-dependent kinase 3 at 100 nM; format: protein-complex assay; parameters: scale not given: the % may be the effect or the level left
Method in brief: as §2

[26] = biological target: Calcium/calmodulin-dependent protein kinase type IV (Homo sapiens) (UniProt Q16566); assay: Inhibition of Calcium/calmodulin-dependent protein kinase type IV at 100 nM; parameters: scale not given: the % may be the effect or the level left
Method in brief: as §2

[27] = biological target: Serine/threonine-protein kinase Chk2 (Homo sapiens) (UniProt O96017); assay: Inhibition of Serine/threonine-protein kinase Chk2 at 500 nM; parameters: scale not given: the % may be the effect or the level left
Method in brief: as §1

[28] = biological target: Ribosomal protein S6 kinase (P70S6K) (Homo sapiens) (UniProt Q9UBS0+P23443); assay: Inhibition of Ribosomal protein S6 kinase (p70S6K) at 500 nM; format: protein-complex assay; parameters: scale not given: the % may be the effect or the level left
Method in brief: as §1

[29] = biological target: RAC-alpha serine/threonine-protein kinase (Homo sapiens, UniProt P31749); assay: Inhibition of Protein kinase B, Akt-1
[30] = biological target: Mitogen-activated protein kinase 1 (Homo sapiens) (UniProt P28482); assay: Inhibition of Mitogen-activated protein kinase 2 at 100 nM; parameters: scale not given: the % may be the effect or the level left
Mitogen-activated protein kinase 1 (Homo sapiens), sequence (P28482 whole entry): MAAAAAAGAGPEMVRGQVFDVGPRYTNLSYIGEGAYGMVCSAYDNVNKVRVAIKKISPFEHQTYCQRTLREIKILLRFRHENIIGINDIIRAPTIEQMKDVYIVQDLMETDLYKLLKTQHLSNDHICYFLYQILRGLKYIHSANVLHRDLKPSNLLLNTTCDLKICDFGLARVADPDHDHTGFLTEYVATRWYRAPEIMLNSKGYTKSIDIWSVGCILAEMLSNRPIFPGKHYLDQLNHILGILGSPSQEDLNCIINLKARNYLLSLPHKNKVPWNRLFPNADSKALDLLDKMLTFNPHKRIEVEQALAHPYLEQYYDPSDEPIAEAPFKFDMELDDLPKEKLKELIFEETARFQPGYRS
Method in brief: as §2

[31] = biological target: RAF proto-oncogene serine/threonine-protein kinase (Homo sapiens) (UniProt P04049); assay: Inhibition of RAF proto-oncogene serine/threonine-protein kinase at 500 nM; parameters: scale not given: the % may be the effect or the level left
RAF proto-oncogene serine/threonine-protein kinase (Homo sapiens), sequence (P04049 whole entry): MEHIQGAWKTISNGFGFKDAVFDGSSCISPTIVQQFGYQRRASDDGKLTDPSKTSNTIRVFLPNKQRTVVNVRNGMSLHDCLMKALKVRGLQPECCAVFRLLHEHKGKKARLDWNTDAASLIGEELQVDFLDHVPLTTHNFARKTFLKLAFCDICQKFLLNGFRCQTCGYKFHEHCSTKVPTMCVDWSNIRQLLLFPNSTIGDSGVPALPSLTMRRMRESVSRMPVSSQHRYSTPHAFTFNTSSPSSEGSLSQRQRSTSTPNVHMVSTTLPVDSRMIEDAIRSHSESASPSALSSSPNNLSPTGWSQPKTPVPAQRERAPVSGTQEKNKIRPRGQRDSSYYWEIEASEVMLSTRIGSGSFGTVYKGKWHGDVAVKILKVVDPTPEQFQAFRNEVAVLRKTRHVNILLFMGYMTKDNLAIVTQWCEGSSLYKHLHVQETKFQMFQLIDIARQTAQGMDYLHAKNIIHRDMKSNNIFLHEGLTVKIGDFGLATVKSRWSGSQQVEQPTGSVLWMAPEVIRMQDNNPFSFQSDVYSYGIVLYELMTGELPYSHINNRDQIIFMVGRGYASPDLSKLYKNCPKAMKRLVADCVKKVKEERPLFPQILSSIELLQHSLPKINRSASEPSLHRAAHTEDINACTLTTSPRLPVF
Method in brief: as §1

[32] = biological target: Rho-associated protein kinase 2 (Homo sapiens) (UniProt O75116); assay: Inhibition of Protein kinase ROCK2 at 100 nM; parameters: scale not given: the % may be the effect or the level left
Method in brief: as §1

[33] = biological target: Dual specificity mitogen-activated protein kinase kinase 6 (Homo sapiens) (UniProt P52564); assay: Inhibition of mitogen-activated protein kinase kinase 6 at 500 nM; parameters: scale not given: the % may be the effect or the level left
Method in brief: as §1

[34] = biological target: Mitogen-activated protein kinase 1 (Homo sapiens) (UniProt P28482); assay: Inhibition of Mitogen-activated protein kinase 2 at 500 nM; parameters: scale not given: the % may be the effect or the level left
Method in brief: as §2

[35] = biological target: T1, Cyclin-dependent kinase 4/cyclin D1; assay: Inhibitory activity against Cyclin D1-cyclin-dependent kinase 4 in enzymatic assay by measuring phosphorylation of Rb21; format: protein-complex assay
[36] = biological target: MAP kinase-activated protein kinase 5 (Homo sapiens) (UniProt Q8IW41); assay: Inhibition of Protein kinase PRAK at 500 nM; parameters: scale not given: the % may be the effect or the level left
Method in brief: as §1

[37] = biological target: Cyclin-dependent kinase 2/cyclin A (Homo sapiens) (UniProt P24941+P20248+P78396); assay: Inhibition of Cyclin A-cyclin-dependent kinase 2 at 100 nM; format: protein-complex assay; parameters: scale not given: the % may be the effect or the level left
Method in brief: as §2

[38] = biological target: Mitogen-activated protein kinase 14 (Homo sapiens, UniProt Q16539); assay: Inhibition of Mitogen-activated protein kinase p38 alpha
[39] = biological target: Tyrosine-protein kinase CSK (Homo sapiens) (UniProt P41240); assay: Inhibition of Tyrosine-protein kinase CSK at 500 nM; parameters: scale not given: the % may be the effect or the level left
Method in brief: as §1

[40] = biological target: Protein kinase C beta type (Homo sapiens) (UniProt P05771); assay: Inhibition of Protein kinase C beta 2 at 100 nM; parameters: scale not given: the % may be the effect or the level left
Method in brief: as §2

[41] = biological target: Cyclin-dependent kinase 5/CDK5 activator 1 (Homo sapiens) (UniProt Q00535+Q15078); assay: Inhibition of Cyclin-dependent kinase 5-p35nck5a at 100 nM; format: protein-complex assay; parameters: scale not given: the % may be the effect or the level left
Method in brief: as §2

[42] = biological target: Tyrosine-protein kinase SYK (Homo sapiens) (UniProt P43405); assay: Inhibition of Syk protein tyrosine kinase at 100 nM; parameters: scale not given: the % may be the effect or the level left
Method in brief: as §1

Tyrosine-protein kinase Lyn (Homo sapiens), sequence (P07948 2-512 limits assumed): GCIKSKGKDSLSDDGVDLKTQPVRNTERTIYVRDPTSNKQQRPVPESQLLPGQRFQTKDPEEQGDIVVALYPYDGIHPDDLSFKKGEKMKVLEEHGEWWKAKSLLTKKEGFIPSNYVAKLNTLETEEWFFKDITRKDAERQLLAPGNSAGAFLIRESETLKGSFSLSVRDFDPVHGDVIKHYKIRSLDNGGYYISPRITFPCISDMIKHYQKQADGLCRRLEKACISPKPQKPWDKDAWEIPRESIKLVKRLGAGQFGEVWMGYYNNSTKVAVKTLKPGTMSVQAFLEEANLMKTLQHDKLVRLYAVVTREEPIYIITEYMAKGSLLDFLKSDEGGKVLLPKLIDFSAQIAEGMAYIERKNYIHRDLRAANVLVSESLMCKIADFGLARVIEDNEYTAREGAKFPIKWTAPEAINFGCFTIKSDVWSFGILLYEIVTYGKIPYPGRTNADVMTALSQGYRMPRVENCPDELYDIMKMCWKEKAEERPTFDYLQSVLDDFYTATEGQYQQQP

Work on Cn1ccc2ccc3c4[nH]c5c(CCCN[C@H]6CC[C@H](O)CC6)cccc5c4c4c(c3c21)C(=O)NC4=O yielded a Control [1] of 78%, a Control [2] of 91% and a Control [3] of 88%. The Control [4] was 94%, the Control [5] was 82% and the Control [6] was 18%. The Control [7] was 102%, the Control [8] was 120% and the Control [9] was 68%. It also gave an IC50 [10] of 0.049 µM, a Control [11] of 86% and a Control [12] of 104%. For the same molecule, the Control [13] was 92%, the inhibition [14] was 83% and the Control [15] was 92%. The Control [16] was 94%, the Control [17] was 84% and the Control [18] was 70%. For the same molecule, the solubility at 168 h [19] was 8900 µg/mL (≈ 18 mM), the Control [20] was 84% and the Control [21] was 74%. The IC50 [22] was 9.97 µM, the Control [23] was 100% and the Control [24] was 89%. The Control [25] was 89%, the Control [26] was 108% and the Control [27] was 53%. The Control [28] was 85%, the IC50 [29] was 5.48 µM and the Control [30] was 103%. The Control [31] was 107%, the Control [32] was 90% and the Control [33] was 98%. It also gave a Control [34] of 90%, an IC50 [35] of 0.019 µM and a Control [36] of 50%. It also gave a Control [37] of 83%, an IC50 [38] of 20.2 µM and a Control [39] of 116%. The Control [40] was 96%, the Control [41] was 94% and the Control [42] was 94%.
